The results in this text go back to ChEMBL document CHEMBL1135406, “Distribution of furamidine analogues in tumor cells: influence of the number of positive charges” (J Med Chem, 2002).

As usually defined, the pIC50 is −log10 of the IC50, conventionally taken in molar units.

pIC50: −log10 of the molar value.

The subject of the experiment is B16. Description: Drug concentration required to inhibit B16 cell growth by 50% after 72 hours of incubation. The class given is functional, cell-based. The settings on record: Mus musculus, B16, 72 h. Put shortly: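 B16 murine melanoma cells grown in DMEM-glutaMAX with 10% FBS, penicillin and streptomycin, 37 °C, 5% CO2; harvested by trypsinization and plated 20 h before dosing. 2 × 10⁴ exponentially growing cells per well exposed to a range of drug concentrations for 72 h at 37 °C; MTS added for a further 3 h; absorbance read at 492 nm; IC50 = 50% growth inhibition.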

Consider `N=C(N)c1ccc(-c2ccc(-c3nc4cc(C(=N)N)ccc4[nH]3)o2)cc1`, for which the pIC50 was 4.36. For `c1ccc2[nH]c(-c3ccc(-c4ccc(C5=NCCN5)cc4)o3)nc2c1` the value was 5.07. `N=C(N)c1ccc(-c2ccc(-c3nc4ccccc4[nH]3)o2)cc1` had a pIC50 of 4.29. The result for `c1cc(-c2ccc(-c3ccc(C4=NCCN4)cc3)o2)ccc1C1=NCCN1` reads 5.96. As for `COc1ccc(-c2ccc(-c3ccc(C(=N)N)cc3)o2)cc1`, the pIC50 was 5.46.

Take `N=C(N)c1ccc2[nH]c(-c3ccc(-c4ccc(N)cc4)o3)nc2c1`: the pIC50 is under 4.00. The result for `CN(C)CCCC(=O)Nc1ccc(-c2ccc(-c3ccc(NC(=O)CCCN(C)C)cc3)o2)cc1` reads 5.64; that for `CN(C)CCC/N=C(\N)c1ccc(-c2ccc(-c3ccc(/C(N)=N/CCCN(C)C)cc3)o2)cc1`, 5.60; that for `N=C(N)c1ccc(-c2ccc(-c3ccc(C(=N)N)cc3)o2)cc1` [FURAMIDINE], 5.04.

`COc1ccc(-c2ccc(-c3ccc(C4=NCCN4)cc3)o2)cc1` gave a pIC50 of 5.77.

`CN(C)CCC/N=C(\N)c1ccc(-c2ccc(-c3nc4cc(/C(N)=N/CCCN(C)C)ccc4[nH]3)o2)cc1` had a negative-log IC50 (pIC50) of under 4.00.
